Measurements collected from several papers.
Target: Receptor-interacting serine/threonine-protein kinase 2 (RIPK2, Homo sapiens, UniProt O43353)

Structure (SMILES)	assay	conditions	quantity	value
Cc1ccc(NC(=O)c2ccnc(C(F)(F)F)c2)cc1-c1cc(OCCO)nc(N2CCOCC2)c1	binding, competition with immobilised ligand	1 µM	remaining binding	63%
COc1ccc2oc(-c3ccc4nc(N)oc4c3)c/c(=N\c3ccccc3NC(=O)CCN)c2c1	binding	1 µM	remaining binding	112%
CO[C@@H]1[C@H](N(C)C(=O)c2ccccc2)C[C@H]2O[C@]1(C)n1c3ccccc3c3c4c(c5c6ccccc6n2c5c31)C(=O)NC4	enzyme activity, inhibitor	1 µM	inhibition	0%
CCCCC(=O)Nc1ccc(-c2ccc3ncn(CCC)c(=O)c3c2)cn1	binding, competition with immobilised ligand	0.5 µM	remaining binding	98%
CC(C)S(=O)(=O)c1ccc2nccc(Nc3ccc4sc(C5CCCC5)nc4c3)c2c1	enzyme activity, inhibitor	1 µM	activity vs control	2.5%
C#Cc1cc(-c2cc(Nc3nc(N[C@@H](C)c4ccc(F)cn4)ncc3Cl)n[nH]2)ccc1C=O	enzyme activity, inhibitor	0.2 µM	inhibition	14.7%
C=CC(=O)N1CCC([C@@H]2CCNc3c(C(N)=O)c(-c4ccc(Oc5ccccc5)cc4)nn32)CC1	enzyme activity, inhibitor	1 µM	inhibition	96%
COc1ccc2[nH]c3c4[nH]c5ccc(OC)cc5c4c4c(c3c2c1)C(=O)NC4=O	binding, competition with immobilised ligand	1 µM	remaining binding	60%
